# Screens as filed in PubChem BioAssay.
# In the library only some 1.3% were active in any assay of this set; here they are far more common.
# LEDGF integ inh: blocks HIV-1 LEDGF/p75-dependent DNA integration; TR-FRET IN-LEDGF/p75 DNA integration, Eu/Cy5; inhibition, % at 3.7 µM; 370,000 tested, 0.64% active;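 active means inhibition above the screen-wide mean plus 3 SD, cut at about 13% in these data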;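 further: signal is the Cy5 over europium emission ratio at 671 and 618 nm; 0% = plate median of compound wells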
# CASP6 VEID inh: blocks human caspase-6 cleavage activity; purified caspase-6, Z-VEID-R110 cleavage fluorescence; 350,000 tested, 0.53% active; inhibition, % at 12.5 µM;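 active means mean inhibition across replicates at least about 35%, with every replicate also reaching that limit, limit read from the data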;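 further: 0% = median of neutral control wells and 100% = no fluorescence left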
# TDP2 absorb: blocks human TDP2 phosphodiesterase activity; O95551; recombinant TDP2, T5PNP hydrolysis, p-nitrophenol absorbance 415 nm; inhibition, % at 12.8 µM; 370,000 tested, 0.34% active;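 active means inhibition above the mean of all tested compounds plus 3 SD, set per campaign, cut at about 25% in these data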;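 further: 0% = DMSO with enzyme and 100% = buffer with substrate but no TDP2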
#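 Incubation: 2 h at 37 °C; Test system: recombinant human TDP2; Quantity: enzyme 120 nM; Read-out basis: percent inhibition; Medium: 50 mM Tris-HCl pH 7.5 with Mg2+, KCl, DTT, BSA; Repeats: single replicate; Compound: 12.8 µM single point, 1% DMSO; Signal: epi absorbance; Reagent: 5 mM T5PNP chromogenic substrate; Benchmarks: no-enzyme high, DMSO-plus-enzyme low.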
# NSD2 inh: inhibitors of human histone methyltransferase NSD2; O96028; NSD2 peptide methylation, AlphaScreen, 120 min; inhibition, % at 12.5 µM; 310,000 tested, 0.54% active; AID 743445; in the data active means inhibition above about 50%
# UCH37 inh: human UCH37 deubiquitinating enzyme inhibition; Q9Y5K5; purified proteasome/UCH37, Ub-AMC cleavage fluorescence; inhibition, % (no concentration beside the values); 330,000 tested, 0.33% active;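 active means mean inhibition over replicate wells above about 20%, limit read from the data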;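 further: 0% = compound-free wells with enzyme and 100% = wells lacking proteasome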
#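 Material: human UCH37 enzyme supplied as purified proteasome complex / Amount: 0.15 nM proteasome as dispensed / Buffer or medium: pH 7.4 Tris-HCl (50 mM) with ovalbumin, ATP-MgCl2, DTT / Times: preincubation 30 min, reaction 25 min, room temperature / Technique: AMC fluorescence from Ub-AMC cleavage, excitation 355 nm, emission 460 nm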
# AlphaScreen art: interferes with AlphaScreen signal, flagging NSD2 false positives | AC35, µM (highest dose often 10 µM), without a hit: top-dose activity change, negative = signal loss | 1,500 tested, 9.4% active | AlphaScreen artifact counterscreen, preloaded methylated H4 peptide | shares compounds with NSD2 inh; call rule not given here
# The depositor's hits bear a star; i = inactive; / = not tested or not shown.
SMILES,LEDGF integ inh,CASP6 VEID inh,TDP2 absorb,NSD2 inh,UCH37 inh,AlphaScreen art
CC(/C=C1\SC(=S)N(CCCC(=O)Nc2ccc(C(=O)O)cc2)C1=O)=C\c1ccccc1,4,/,5,10,2,/
COc1ccc(C)cc1NCc1ccc(OC)c(C)c1OC,-3,2,-3,80*,2,-19%
Cc1ccc(S(=O)(=O)N2CCOCC2)cc1NC(=O)CSc1ccccn1,1,0,0,52*,2,-2%
COCCNC(=S)NN=C(C)c1cccc([N+](=O)[O-])c1,/,/,/,/,0,/
Cc1cc(-c2n[nH]c(=S)n2N=Cc2cccc(OCc3ccccc3)c2)n[nH]1,1,/,6,63*,/,-9%
CC(=O)Nc1ccc2c(c1)nc(CCN1CCN(C)CC1)n2C,-4,/,4,9,0,/
Cc1cc(C)cc(-n2c(C)nc3cc(C(=O)O)ccc32)c1,1,-5,-2,73*,5,-1%
O=C(CCc1nnc(CCCCc2ccccc2)o1)NC1CCCC1,-1,-5,6,83*,-2,-5%
CCC(CC)=NN=Cc1c(O)n(CC)c2cc(C3=NNC(=O)CC3)ccc12,/,/,/,/,5,/
CC(=NNS(=O)(=O)c1ccc(C(C)C)cc1)c1ccncc1,/,/,/,/,5,/
CC(=NNC(=O)c1ccc(Br)s1)c1cccnc1,/,/,/,/,1,/
COc1ccc(OC)c(C=NNC(=O)Cc2nc3ccccc3[nH]2)c1,/,/,/,/,i,/
CC1Oc2ccc(C#N)cc2N(Cc2cccc(F)c2)C1=O (configuration not stated),-3,-1,-3,55*,/,-1%
COc1ccccc1NC(=O)c1ccccc1NS(=O)(=O)N1CCCC1,-1,/,9,83*,4,-4%
O=C(O)C1CC(c2ccccc2F)=NO1 (configuration not stated),4,/,3,108*,0,-7%
CNCc1ccccc1Sc1cccc(O)c1,4,/,-2,74*,5,-4%
COc1ccc(S(=O)(=O)NCc2ccc3c(c2)OCO3)cc1OC,-2,0,-6,55*,-2,2%
Nc1c(N2CCOCC2)cc(Cl)c2nonc12,-1,/,15,17,8,/
CCOc1ccc(C=NOCC(=O)Nc2ccc(OCc3ccccc3)cc2)cc1OC,/,/,/,/,-2,/
O=C1C(=O)N(CCS(=O)(=O)c2ccccc2)c2ccc(F)cc21,-3,5,21,100*,4,2%
Cn1ncc(C#N)c1N=CN(Cc1ccccc1)Cc1ccccc1,/,/,/,/,3,/
O=C(CCc1nnc(-c2ccccc2)o1)NCc1cc(F)ccc1F,-6,-2,-9,51*,0,6%
COC(=O)N/N=C\c1c(C)[nH]n(-c2ccccc2)c1=O,-3,-2,12,0,/,/
CCOCCCNC1=C(Cl)C(=O)c2ccccc2C1=O,-2,8,-2,81*,24*,-14%
COc1ccc(OC)c(C=NNC(=O)CC2C(=O)NN=C2C)c1 (configuration not stated),/,/,/,/,-478,/
SMILES,LEDGF integ inh,CASP6 VEID inh,TDP2 absorb,NSD2 inh,UCH37 inh,AlphaScreen art
Cc1cc(C)c2oc(C(=O)Nc3nnc(C(C)C)s3)cc(=O)c2c1,4,1,-1,3,14,/
CCc1ccc(-n2cccc2/C=C2/C(=N)N3C(=NC2=O)SN=C3S(C)(=O)=O)cc1,0,/,1,89*,9,-10%
CCN(CC)CCNc1nc(SC)nc2sc3c(c12)CCN(C)C3,7,-62,-6,62*,/,-7%
CCN(CC)CCNS(=O)(=O)c1ccc2c3c(cccc13)C(=O)N2,-2,-6,-2,55*,i,1%
COc1ccc(CC(=O)NC2CCCCCC2)c(OC)c1,-2,-2,-10,77*,-1,0%
O=C(Nc1nc2ccccc2s1)c1cnccn1,-3,/,-8,-1,3,/
CC(C)Oc1ccc(C=NNC(=O)C2CCCN2S(=O)(=O)c2ccc(Cl)cc2)cc1 (configuration not stated),/,/,/,/,6,/
CC1(C)CC(N=C2C=CC3=NC45CCCCC4CC4=C(CCCC4)N5C3=C2)CC(C)(C)N1 (configuration not stated),/,/,/,64*,/,-6%
CCOC(=O)c1sc2nc(C)nc(NC3CCC(O)CC3)c2c1C (configuration not stated),2,3,17,91*,-120,-5%
O=C(CCCCCNC(=O)c1ccccc1Cl)NN=Cc1ccco1,/,/,/,/,3,/
Nc1nonc1-n1nnc(C(=O)NN=CC2CCCCC2)c1-c1ccccc1,/,/,/,/,1,/
CCOC(=O)c1ccc(NC(=O)c2cc(OC)c(OC)c(OC)c2Br)cc1,0,0,1,-3,4,/
CCN(CC)c1ccc(NC(=O)COC(=O)c2ccc3ccccc3n2)cc1,1,/,-6,107*,6,-10%
O=C(Nc1cccc(O)c1)c1ccc(Br)cc1,1,/,0,67*,3,0%
Cc1ccc(-c2sc(-c3ccccc3)nc2CC(=O)Nc2ccccc2F)cc1,-5,2,-2,-3,5,/
Cc1c(C)n(Cc2ccccc2)c2ccc(C(=O)OCCCN(C)C)cc12,0,-22,-8,90*,3,-11%
O=C1NC2=C(CCc3ccccc32)C(c2ccccc2)N1 (configuration not stated),2,-3,11,93*,-29,-2%
Nc1cnc(Br)cc1Br,0,/,0,/,5,/
Cc1ccsc1C=NNC(=O)c1ccccn1,/,/,/,/,2,/
Cc1ccccc1C(=O)Nc1ccc(C(=O)NN=Cc2ccccn2)cc1,/,/,/,/,4,/
COc1cc(C=NNC(=O)C2C3CCCCC32C)cc(Br)c1O (configuration not stated),/,/,/,/,-3,/
CC(=NNC(=O)c1ccccc1O)c1ccc(NC(=O)Cc2ccccc2)cc1,/,/,/,/,-25,/
CC[n+]1ccc(/C=C/c2ccc(N(C)C)cc2)c2ccccc21,-12,-7,6,94*,13,8.7µM*
O=C(OCC(=O)N1CCOCC1)c1ccc(Br)cc1,-1,0,0,64*,1,-1%
CC(=NNc1ncc(Cl)cc1Cl)c1ccc(N2CCOCC2)cc1,/,/,/,/,-5,/
COc1ccc(-c2nnc(SCC(=O)c3ccc(O)cc3O)o2)cc1,0,4,0,81*,4,-3%
Cc1ccccc1OCC(=O)NNC(=O)CCc1ccccc1,6,-3,-4,-6,5,/
O=C(NC1CCCc2ccccc21)c1ccccc1OC(F)F (configuration not stated),3,1,-6,95*,5,-1%
Cc1ccc2c(c1)/C(=C/c1ccco1)C(=O)N2,-2,4,-3,0,8,/
